# Counter-ions that a name gives are not always drawn.
# Tested on: M. smegmatis 70S ribosome (spectinomycin site: helix-34 of 16S rRNA and RpsE protein)
# Assay: cell-free translation, luciferase read-out
# Assay type: biochemical, Mycolicibacterium smegmatis
# Settings: purified 70S ribosomes, firefly luciferase mRNA
# Method in brief: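 Purified M. smegmatis 70S ribosomes were used in translation reactions programmed with firefly luciferase mRNA that was transcribed in vitro with T7 RNA polymerase. Inhibition was read as loss of luciferase activity. IC50 was taken as the drug concentration that inhibits luciferase activity by 50%.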
row,SMILES,Ribosome translation inhibition IC50
1,"CN[C@H]1C[C@@H](NC)[C@H](O)[C@H]2O[C@@H]3O[C@H](C)C[C@@H](NC(=O)Cc4ccccn4)[C@]3(O)O[C@@H]21 [compound 10, 2-Deoxy-3’-deoxy-3’-dihydro-3’(R)-[(pyridin-2-yl)acetylamino]spectinomycin dihydrochloride]",10.2 µg/mL
2,"CN[C@@H]1[C@H](O)[C@H](NC)[C@H]2O[C@@]3(O)C(=O)C[C@@H](C)O[C@H]3O[C@@H]2[C@@H]1Cl [compound 8, 6-Epi-chloro-6-deoxyspectinomycin dihydrochloride]",54.7 µg/mL
3,"CN[C@H]1[C@@H](O)[C@@H](NC)C[C@H]2O[C@@H]3O[C@H](C)C[C@@](O)(CNCc4ccc(F)cc4)[C@]3(O)O[C@H]12 [compound 7, 6-Deoxy-3’-dihydro-3’(R)-[(4-fluorobenzyl)aminomethyl]spectinomycin trihydrochloride]",23.3 µg/mL

# Results, then the compound that gave them:
row,Ribosome translation inhibition IC50,SMILES
1,> 60 µg/mL,"CN[C@H]1C[C@@H](NC)[C@H](O)[C@H]2O[C@@H]3O[C@H](C)CC(=O)[C@]3(O)O[C@@H]21 [compound 9, 2-Deoxyspectinomycin dihydrochloride]"
2,0.36 µg/mL,"CN[C@@H]1[C@H](O)[C@H](NC)[C@H]2O[C@@]3(O)C(=O)C[C@@H](C)O[C@H]3O[C@@H]2[C@H]1O [compound 1, Spectinomycin]"

# Source: article PMC8154590 (The Journal of antibiotics, 2021)
